The test system of series [1] is CH1. Nature of the series: In vitro antitumor activity against CH1 cell line. The format is functional, cell-based, Homo sapiens. Put shortly: (§1)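 Human ovarian carcinoma monolayers were grown in DMEM with 10% FCS, insulin and hydrocortisone under 10% CO2. Cells were seeded at 5 × 10^3–1 × 10^4 per well and left to attach overnight. Drugs were freshly dissolved in 0.9% saline (1 mM or 500 μM stocks) and added to quadruplicate wells for 96 h. Cell mass was read by SRB staining. IC50 values are means of at least two experiments.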

Series [2] has as its system SK-OV-3. As to the kind of experiment: In vitro antitumor activity against SK-OV-3 cell line. The class given is functional, cell-based, Homo sapiens. Summed up:
as §1

In series [3] the test system is A2780. Nature of the series: In vitro antitumor activity against A2780 cell line. The format is functional, cell-based, Homo sapiens. Summed up:
as §1

Series [4] relates to 41M. Nature of the series: In vitro antitumor activity against 41McisR cell line. The format is functional, cell-based, Homo sapiens. Summed up:
as §1

The subject of series [5] is A2780. Nature of the series: In vitro antitumor activity against A2780cisR cell line. The format is functional, cell-based, Homo sapiens. Summed up:
as §1

Series [6] has as its system CH1. As to the kind of experiment: In vitro antitumor activity against CH1cisR cell line. The class given is functional, cell-based, Homo sapiens. Put shortly: as §1
Series [7] concerns 41M. As to the kind of experiment: In vitro antitumor activity against 41M cell line. The class given is functional, cell-based, Homo sapiens. Put shortly:
as §1

A short description of series [8]: In vivo antitumor activity by i.p. administration against murine ADJ/PC6 (sc) plasmacytoma. The format is ADME, organism-based. The following applies: mouse, ip.
The test system of series [9] is A2780. As to the kind of experiment: Resistant factor determined between IC50 of resistant line to that of parental A2780 cell line. The format is functional, cell-based. The following applies: Homo sapiens. Summed up:
(§2)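 Resistance factor is the IC50 in the cisplatin-resistant subline divided by the IC50 in its parent line. IC50s came from a 96 h SRB cytotoxicity assay run in quadruplicate wells.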

Series [10] deals with CH1. Nature of the series: Resistant factor, determined between IC50 of resistant line to that of CHcisR cell line. The format is functional, cell-based. The settings on record: Homo sapiens; CH1cisR. Summed up: as §2
The subject of series [11] is 41M. Nature of the series: Resistant factor was determined between IC50 of cisplatin-resistant human tumor cell lines to that of […] cell line. The class given is functional, cell-based. Put shortly: as §2

For orientation: IC50 means the concentration at which inhibition is half-maximal. In general, LD50 refers to the dose expected to kill half of the subjects tested. The low end stands for a more toxic substance, the high end for a less toxic substance.

Several values for one entry are separate records, joined by “and”; a condition that tells them apart may be missing. Identical values can stand only once.

In the case of “trans-a-Ammine-b,d-dichloro-c,e-dihydrooxy-f-(ethylamine)-platinium (IV) [listing 1 of 2 here]”, the IC50 turned out to be 10.3 µM in series [1]; 45 µM in [2]; 4.5 µM in series [3]; 13.3 µM in series [4]; 26.5 µM in [5]; 14 µM in series [6]. This substance also displayed an IC50 in series [7] of 9.4 µM.
In the case of “trans-a-Ammine-b,d-dichloro-c,e-dihydroxy-f-(diethylamine)-platinium (IV) [listing 1 of 2 here]”, the IC50 in series [1] was 3.3 µM; in series [2], 12.1 µM; in [3], 1.9 µM; in series [4], 0.76 µM; in [5] it was 11.6 µM; in series [6], 4.5 µM. Besides, in series [7], the IC50 worked out at 1.8 µM.
“trans-Amminetetrachloro(cyclohexylamine)-platinium (IV) [listing 1 of 2 here]”: the IC50 in [1] came out at 3.9 µM; in series [2], 9.3 µM; in series [3], 1.5 µM; in [4], 4.1 µM; in [5], 5.3 µM; in [6], 4.7 µM. The same substance came in with an IC50 in series [7] of 3.1 µM.
With “trans-a-Ammine-b,d-dichloro-c,e-dihydrooxy-f-(Morphiline)-platinium (IV)”, the IC50 amounted to 17.3 µM in [1]; 47 µM in series [2]; 10.9 µM in series [3]; 54 µM in series [4]; 47 µM in series [5]; 28.3 µM in series [6]. The IC50 in [7] came to 26 µM. Also, the LD50 in series [8] was 82 mg/kg.
Take “AMMONIO(DICHLORO)[DI(METHYLCARBONYLOXY)]PLATINUM(CYCLOHEXYL)AMMONIUM”: the RF in series [9] is 10; in [10], 1.4; in [11] it was 0.9.
For the substance “trans-a-Ammine-b,d-dichloro-c,e-dihydroxo-f-(1,1,3,3-tetramethyl butylamine)-platinium (IV)”, the IC50 in series [1] stood at 0.36 µM; in series [2], 1.8 µM; in [3], 0.4 µM; in series [4], 1 µM; in series [5], 2.2 µM; in series [6] it was 0.55 µM. In addition, the IC50 in series [7] is 0.48 µM. Moreover, the LD50 in series [8] is 29 mg/kg.
In the case of “trans-a-Ammine-b,d-dichloro-c,e-dihydrooxy-f-(cyclopentylamine)-platinium (IV)”, the IC50 in series [1] amounted to 1.1 µM; in series [2], 7 µM; in [3], 0.95 µM; in [4], 1.3 µM; in [5] it was 5.2 µM; in [6] it was 1.9 µM. Further, inhibition in [7] was half-maximal at 1.1 µM (IC50). This substance also returned an LD50 in series [8] of 15 mg/kg.
For the substance “trans-Amminetetrachloro(pyridine)-platinium (IV) [listing 1 of 2 here]”, the IC50 in series [1] is 4.7 µM; in series [2], 14.5 µM; in series [3], 3.2 µM; in series [4], 4.1 µM; in series [5], 5.6 µM; in series [6] it was 4.8 µM. Moreover, the IC50 in [7] came to 5.3 µM. This substance also displayed an LD50 in [8] above 100 mg/kg.
Take “Trans-Amminedichloro hexylamine platinium (II) [listing 1 of 2 here]”: the IC50 in series [1] came to 4 µM; in series [2] it was 7.1 µM; in series [3], 2.3 µM; in series [4] it was 4.1 µM; in [5], 4.8 µM; in [6] it was 4.4 µM. The substance further came in with an IC50 in series [7] of 4.5 µM.
Turning to “trans-Amminedichloro(quinuclidine)platinium (II)”, the IC50 is above 50 µM in [1]; above 50 µM in series [2]; 26 µM in [3]; above 50 µM in series [4]; above 50 µM in series [5]; above 50 µM in series [6]. This substance also showed an IC50 in series [7] above 50 µM.
With “trans-a-ammine-b,d-dichloro-f-(cyclohexylamine)-c,e-dihydroxoplatinium (IV)”, the IC50 is 1.1 µM and 0.57 µM in [1]; 6 µM and 16.6 µM in series [2]; 0.42 µM and 0.8 µM in series [3]; 1.4 µM and 3.2 µM in series [4]; 3 µM and 1.9 µM in [5]; 2.1 µM and 2 µM in series [6]. Moreover, the IC50 in series [7] is 1.3 µM and 3.5 µM.
For “trans-Amminetetrachloro(pyridine)-platinium (IV) [listing 2 of 2 here]”, the RF came out at 1.7 in series [9], 1 in series [10] and 0.8 in series [11].
As for “Trans-Amminedichloro(cycloheptylamine)platinium (II) [listing 1 of 2 here]”, the IC50 in [1] amounted to 4.3 µM; in series [2] it was 10 µM; in series [3], 1.3 µM; in series [4] it was 1.7 µM; in [5], 4.6 µM; in series [6] it was 4.7 µM. Besides, in series [7], it took 2.4 µM to reach half-maximal inhibition (IC50).
“Trans-Amminedichloro(cycloheptylamine)platinium (II) [listing 2 of 2 here]”: the figures for the RF in series [9], in series [10] and in series [11] were 3.4, 1.1 and 0.7, respectively.
For “trans-Amminedibromo (cyclohexylamine)-platinium (II) [listing 1 of 2 here]” the same measures were 2.8, 1.2 and 0.8.
For “trans-Amminedichloro(N-methylcyclohexylamine)-platinium (II)”, in that order: 7.8, 2.8 and 0.6.
As for “trans-Amminetetrachloro(cyclohexylamine)-platinium (IV) [listing 2 of 2 here]”, the RF in [9] turned out to be 3.4; in [10], 1.2; in series [11] it was 1.3.
Take “trans-a,f-Dichloro-b,d-bis(cyclohexylamine)-c,e-dihydroxo-platinium (IV)”: the IC50 stood at 0.55 µM in series [1]; 2.5 µM in series [2]; 0.8 µM in [3]; 1.2 µM in series [4]; 3.2 µM in [5]; 0.6 µM in series [6]. This substance also showed an IC50 in series [7] of 0.8 µM.
In the case of “trans-a-Ammine-b,d-dichloro-c,e-dihydrooxy-f-(ethylamine)-platinium (IV) [listing 2 of 2 here]”, the values for the RF in series [9], in [10] and in [11] were 5.9, 1.4 and 1.4, respectively.
“trans-a-Ammine-b,d-dichloro-c,e-dihydroxo-f-(quinuclidine)-platinium (IV) [listing 1 of 2 here]”: the IC50 stood at 10.2 µM in series [1]; 27 µM in series [2]; 3.2 µM in series [3]; 9.5 µM in series [4]; 16 µM in series [5]; 14.3 µM in [6]. The substance further gave an IC50 in series [7] of 14.4 µM.
“Trans-Amminedichloro(diethylamine)platinium (II)”: the IC50 in series [1], in [2], in [3], in series [4], in series [5] and in series [6] was above 50 µM in each case. Further, the IC50 in [7] is above 50 µM.
Take “trans-Amminedibromo (cyclohexylamine)-platinium (II) [listing 2 of 2 here]”: the IC50 worked out at 4 µM in [1]; 11.5 µM in [2]; 1.9 µM in series [3]; 3.2 µM in series [4]; 5.4 µM in series [5]; 5 µM in series [6]. This substance yielded an IC50 in [7] of 4 µM.
As for “Trans-Amminedichloro hexylamine platinium (II) [listing 2 of 2 here]”, the results for the RF in series [9], in series [10] and in series [11] were 2.1, 1.1 and 0.9, respectively.
For “trans-a-Ammine-b,d-dichloro-c,e-dihydroxy-f-(diethylamine)-platinium (IV) [listing 2 of 2 here]”, in that order: 6.2, 1.4 and 0.4.
For “trans-(1-Aminoadamantane)Amminedichloro-platinium (II) [listing 1 of 2 here]” the same measures were 3.6, 2 and 2.4.
For “AMMONIO(DICHLORO)PLATINUM(CYCLOHEXYL)AMMONIUM”, the IC50 in series [2] is 2.1 µM and 7.2 µM; in series [4], 0.28 µM and 1.5 µM; in [6], 0.38 µM and 3.3 µM; in series [7] it was 0.26 µM and 1.7 µM. For the same substance, the LD50 in series [8] is 17.5 mg/kg and 35 mg/kg.
Regarding “trans-a-Ammine-b,d-dichloro-c,e-dihydroxo-f-(quinuclidine)-platinium (IV) [listing 2 of 2 here]”, the RF in series [9] turned out to be 5; in [10], 1.4; in [11], 0.7.
Regarding “trans-Amminetetrachloro(quinuclidine)-platinium (IV)”, the IC50 was 15.5 µM in [1]; 29 µM in series [2]; 14 µM in series [3]; 16 µM in series [4]; 16 µM in series [5]; 15.5 µM in [6]. Besides, in series [7], the IC50 is 16.5 µM.
“trans-a-ammine-b,d-dichloro-f-(cyclohexylamine)-c,e-bis-(ethylcarbamato)platinium (IV)”: the IC50 in [1] came out at 4.6 µM; in [2], 19 µM; in series [3], 3.2 µM; in [4], 4.3 µM; in series [5], 10.6 µM; in series [6], 5.6 µM. Besides, the IC50 in series [7] came out at 6.2 µM.
On to “trans-(1-Aminoadamantane)Amminedichloro-platinium (II) [listing 2 of 2 here]”, for which the IC50 in series [1] came to 0.21 µM; in [2] it was 1.5 µM; in [3], 0.4 µM; in series [4], 1.2 µM; in series [5] it was 1.4 µM; in [6] it was 0.43 µM. This substance came in with an IC50 in series [7] of 0.49 µM.

The record behind these values is ChEMBL document CHEMBL1128497, “Synthesis and in vitro and in vivo antitumor activity of a series of trans platinum antitumor complexes” (J Med Chem, 1995).
